# In the library only some 1.7% were active in any assay of this set; here they are far more common.
# DNMT1 inh – DNMT1 (human) enzyme inhibition. P26358. DNMT1 molecular beacon, Hinp1I cleavage, fluorescence. inhibition (reported as % activation of signal), % at 10 µM. actives 0.83% (n = 360,000). AID 588458; in the data active = inhibition above about 50%
# Scp-1 inhibitor – blocks human Scp-1 phosphatase activity; Q9GZU7; Recombinant Scp1, phosphopeptide, malachite green phosphate absorbance; inhibition, % at 20 µM; actives 0.88% (n = 340,000); AID 493091;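 active = inhibition above about 50% at 20 µM, limit read from the data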;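 also: plate controls were DMSO wells with enzyme for no effect and wells lacking enzyme for full effect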
#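 Test system: SCP-1 phosphatase catalytic domain, residues 76-261; measured by: colorimetric phosphate reagent with accelerator and stabiliser, absorbance at 630 nm; timing: enzyme reaction 45 min at room temperature, colour 5 min, stabilisation 30 min; also added: Phosphorylated 17-residue peptide substrate; compound dosing: one concentration, 20 µM, with 1.0% DMSO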
# SUMO1 PPI mod – alters human SUMO1 binding to SIM partners; P63165; SUMO1 binding to a labelled peptide, TR-FRET, 1 h; inhibition, % at 20 µM; actives 0.33% (n = 360,000); AID 602429; in the data active = inhibition above about 37%
# Target sequence (P63165 whole entry, looked up): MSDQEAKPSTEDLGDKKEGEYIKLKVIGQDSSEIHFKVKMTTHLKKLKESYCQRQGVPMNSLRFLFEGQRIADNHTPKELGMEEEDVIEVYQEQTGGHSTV
# STEP inh – blocks human striatal-enriched tyrosine phosphatase; P54829; recombinant STEP, OMFP fluorogenic substrate, fluorescence; inhibition, % at 20 µM; actives 0.25% (n = 360,000); AID 588621;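 active = inhibition at 20 µM, scaled per plate between control wells, above about 37%, limit read from the data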;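 also: 0% = DMSO with enzyme and substrate and 100% = substrate only without enzyme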
#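 medium = Bis-Tris buffer pH 6.0, 2.5 mM DTT, 0.005% Tween 20 | test system = STEP (striatal-enriched tyrosine phosphatase) enzyme, cell-free | measure = normalized % inhibition | compound dosing = 20 µM, 1% DMSO | also added = 25 µM OMFP | schedule = reaction 20 min, ambient temperature | measured by = fluorescence read at 480 nm ex / 540 nm em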
# CASP6 VEID inh – caspase-6 (human) enzyme inhibition; purified caspase-6, Z-VEID-R110 cleavage fluorescence; inhibition, % at 12.5 µM; actives 0.53% (n = 350,000); AID 686996;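 active = mean inhibition across replicates at least about 35%, with every replicate also reaching that limit, limit read from the data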;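 also: 0% = median of neutral control wells and 100% = no fluorescence left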
# Target sequence (P55212 24-179 limits assumed): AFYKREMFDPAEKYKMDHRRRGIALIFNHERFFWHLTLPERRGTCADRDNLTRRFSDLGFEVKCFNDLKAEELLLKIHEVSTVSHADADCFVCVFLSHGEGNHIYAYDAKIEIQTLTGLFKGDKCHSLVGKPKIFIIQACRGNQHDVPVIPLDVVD
# Target sequence (P55212 194-293 limits assumed): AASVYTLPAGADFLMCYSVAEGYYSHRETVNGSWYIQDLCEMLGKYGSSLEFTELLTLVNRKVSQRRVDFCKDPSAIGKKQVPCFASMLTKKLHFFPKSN
# LMPTP block – LMPTP (human) inhibition | actives 0.22% (n = 360,000) | recombinant LMPTP-A, OMFP fluorogenic substrate, fluorescence intensity | P24666 | inhibition, % at 20 µM;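 active = compounds that cut the enzyme signal by at least half of the control window in the single-dose screen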;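 also: plate controls were DMSO wells with enzyme plus substrate for no effect and substrate without enzyme for full effect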
# Target sequence (P24666 whole entry, looked up): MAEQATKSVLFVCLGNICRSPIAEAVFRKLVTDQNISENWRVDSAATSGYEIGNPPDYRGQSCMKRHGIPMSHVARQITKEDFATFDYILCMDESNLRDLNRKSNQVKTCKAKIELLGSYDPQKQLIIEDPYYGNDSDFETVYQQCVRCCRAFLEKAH
#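 Assay system: LMPTP-A, protein tyrosine phosphatase of low molecular weight / Medium: pH 6.0 Bis-Tris buffer with DTT and Triton X-100 / Schedule: 50 min enzyme reaction at room temperature, protected from light / Measured by: endpoint fluorescence intensity from OMFP dephosphorylation / Read-out basis: % inhibition relative to no-enzyme and uninhibited control wells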
# DNMT1 interf DR – shows spectral interference in the DNMT1 beacon assay. shares compounds with DNMT1 inh. molecular beacon fluorescence, spectral interference counter-screen. IC50, µM. 200 tested, under 10 active
# DNMT1 confirm – DNMT1 inhibition confirmation, single concentration; DNMT1 molecular beacon HinP1I cleavage, fluorescence; shares compounds with DNMT1 inh; inhibition, % at 10 µM; actives 8% (n = 2,300);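 active = average inhibition of at least 30% in the single-concentration confirmation test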
# DNMT1 interf – counter-screen for DNMT1 inhibitors: spectral interference. shares compounds with DNMT1 inh. actives 1% (n = 2,300). DNMT1 molecular beacon spectral interference counterscreen, fluorescence 485/520. AID 602387. activation (fluorescence interference), % at 10 µM;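 active = activation of at least 30% at 10 µM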;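 also: DNMT1 catalytic domain with a HinP1I cleavage step and a FAM/dabcyl DNA beacon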
# STEP inh conf – STEP (human) phosphatase inhibition, single concentration confirmation; actives 32% (n = 520); inhibition, % at 20 µM; recombinant STEP, OMFP fluorogenic substrate, fluorescence; shares compounds with STEP inh;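 also: 0% = enzyme with substrate plus DMSO and 100% = substrate without enzyme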
# * = called active by the depositor; / = not tested or not shown. Unless noted, no rule for the calls is given here.
SMILES,DNMT1 inh,Scp-1 inhibitor,SUMO1 PPI mod,STEP inh,CASP6 VEID inh,LMPTP block,DNMT1 confirm,DNMT1 interf,others
COc1cc(CN2CCN(C(=O)Cc3ccccc3)CC2)cc(OC)c1OC,2,-2,5,1,0,-2,/,/,
O=C(O)C1C2CCC(O2)C1C(=O)Nc1cccc(Br)c1 (stereo unspecified),79*,-9,1,0,5,0,3,4,
CCC1(CC)C(=O)NC(=O)N(c2ccccc2)C1=O,2,-1,4,-2,-3,0,/,/,
O=C(NC1CCCCC1)N1C[C@H]2C[C@@H](C1)c1cccc(=O)n1C2,5,-2,-1,-1,/,-2,/,/,
COc1ccc(C(=O)O)cc1OC,-5,-4,6,-21,-3,-1,/,/,
C[C@]12CCC3C(CC[C@H]4C[C@@H](O)CC[C@]34C)C1C[C@@H](O)[C@]2(C)O (stereo partly specified),1,-12,-2,-4,2,-2,/,/,
CCN1CCN(C(=O)COc2ccc(S(=O)(=O)N(C)Cc3ccccc3)cc2)CC1,1,-8,3,0,/,1,/,/,
O=c1[nH]c(O)c(/C=C2\C=Nc3ccc(OCc4ccccc4)cc32)c(=O)[nH]1,71*,-5,4,0,0,1,8,0,
Nc1nnc(P(c2ccccc2)c2ccccc2)s1,-2,1,1,-1,-1,-1,/,/,
CN(C)c1ccc(/C=C2/C(=O)NC(=O)N(Cc3ccco3)C2=O)cc1,94*,33,8,5,81*,2,11,6,
CC[C@H]1CN2CCC1C[C@H]2[C@H](O)c1ccnc2ccc(OC)cc12 (stereo partly specified),45,-9,55*,48*,4,65*,/,/,STEP inh conf=9
C#C[C@]1(O)[C@H](O)CC2C3CC[C@H]4C[C@@H](O)CC[C@]4(C)C3CC[C@@]21C (stereo partly specified),67*,/,3,-2,-1,3,4,4,
COc1ccc(NC(=S)N2Cc3ccccc3-n3nncc3C2)c(OC)c1,1,/,-2,1,-3,-3,/,/,
O=C1NC(=S)NC(=O)C1=Cc1cccn1-c1ccc(O)cc1,84*,56*,11,3,88*,32,65*,-4,DNMT1 interf DR=>99
CC[C@H]1CN2CCC1C[C@@H]2[C@@H](O)c1ccnc2ccc(OC)cc12 (stereo partly specified),2,5,2,0,-2,1,/,/,
C/C(=C/CCC(C)[C@H]1CC[C@@]2(C)C3=C(CC[C@]12C)[C@@]1(C)CCC(=O)C(C)(C)[C@@H]1CC3)C(=O)O (stereo partly specified),60*,-8,41*,0,-3,3,23,-9,DNMT1 interf DR=>99
COc1ccc(OC)c(-n2c(O)c(C=NCCN3CCNCC3)c(=O)[nH]c2=S)c1,1,-10,0,-2,-24,-4,/,/,
Cc1ccc(Cn2cc(C=O)c(-c3ccc(C)cc3)n2)cc1,2,-10,3,74*,2,3,/,/,STEP inh conf=27*
Cc1cc(/C=C2\C(=O)NC(=O)N(c3cccc(F)c3)C2=O)c(C)n1-c1cc(C(=O)O)cc(C(=O)O)c1,75*,39,26,9,29,0,10,4,
COC(=O)C(O)(c1c(C)[nH]n(-c2ccccc2)c1=O)C(F)(F)F (stereo unspecified),-19,-14,-1,-1,/,-2,/,/,
CCN(CC)c1ccc(/C=C2/C(=O)NC(=O)N(Cc3ccco3)C2=O)cc1,68*,5,-4,1,/,1,1,-1,
O=C(NN=Cc1ccc(N(CCCl)CCCl)cc1)c1cc(=O)[nH]c(=O)[nH]1,6,-10,-3,-2,7,1,/,/,
CN1C(=O)/C(=C/c2cccn2-c2ccc3ccccc3c2)C(=O)NC1=S,81*,-4,15,6,/,6,4,-4,
COc1ccc2c3c([nH]c2c1)C(C)=NCC3,-14,-11,-30,-7,-3,2,/,/,
CN1CCC2(CC1)N=C(c1ccc(F)cc1)C(=S)N2,1,-1,-3,78*,0,1,/,/,STEP inh conf=28*
CN1CCN(C(=O)COc2ccc(S(=O)(=O)N(C)Cc3ccccc3)cc2)CC1,55*,-5,-3,0,0,-1,4,9,
CN(C)c1ccc(/C=C2\C(=O)NC(=O)N(CCc3ccc(F)cc3)C2=O)cc1,-5,17,-3,2,4,1,/,/,
COC(=O)C1=C(c2ccc(-c3ccccc3)c(F)c2)C[C@@H]2CC[C@H]1N2C(=O)NCCOc1ccc(OC)cc1,-16,-21,4,0,2,10,/,/,

# Screening data deposited in PubChem BioAssay by several laboratories.
